Results collected from several papers.
Protocols differ between the studies behind these lines. ≈ marks a conversion by molar mass, not a printed value.

SMILES	test	system	conditions	endpoint	result
Cc1nccn1CC1CCc2c(c3ccccc3n2C)C1=O (stereo not shown)		PBS	2 h, pH 7.4, 25 °C	kinetic solubility	110 µM (≈ 32.3 µg/mL)
Cc1ccccc1CN1C(=O)C2=C(CCN(Cc3ccccc3)C2)N2CCN=C12	shake flask	aqueous buffer	pH 6	solubility	260 µg/mL
N#Cc1ccc(C[C@H](NC(=O)Nc2ccc(F)cc2)C(=O)N2CCc3ccccc32)cc1		aqueous buffer	2 h, pH 7.4, 37 °C	kinetic solubility	10.5 µM (≈ 4.5 µg/mL)
C=CCn1c(=O)c2cnc(Nc3ccc(N4CCN(C)CC4)cc3)nc2n1-c1ccc2c(n1)[C@@](O)(CC)CC2		PBS	pH 7.4	thermodynamic solubility	2130 µM
CNS(=O)(=O)c1ccc(Nc2ncc(C(F)(F)F)c([C@H]3CC[C@@](C)(O)CC3)n2)c(C)c1		FaSSIF	2 h	solubility	128 µM
N#Cc1ccc(C[C@H](Nc2nnc(-c3ccc(Br)cc3)o2)C(=O)N2CCc3ccccc32)cc1		aqueous buffer	2 h, pH 7.4, 37 °C	kinetic solubility	1.8 µM (≈ 0.926 µg/mL)
O=[N+]([O-])c1ccc(Nc2ncnc3ccc(-c4cccc(N5CCOCC5)c4)cc23)cc1C(F)(F)F		aqueous buffer	pH 7.4, 25 °C	thermodynamic solubility	< 0.4 µM
CCCCCCCCCCCCCCCC(=O)NCCO		aqueous buffer	12 h, pH 6.8, 37 °C	thermodynamic solubility	< 16 µg/mL
CCN(CC)CCNC(=O)c1cc(S(C)(=O)=O)ccc1OC		PBS	2 h, pH 7.4, 25 °C	kinetic solubility	394 µM (≈ 129 µg/mL)
O=C(Nc1ccc(OC(F)(F)F)cc1)N[C@H]1CC[C@H](Oc2ccc(C(=O)O)cc2)CC1		simulated gastric fluid	15 min, pH 1, 37 °C, acidic	solubility	0.0023 µg/mL
N#Cc1ccc(C[C@@H](Nc2c(Nc3ccc(F)cc3)c(=O)c2=O)C(=O)N2CCc3ccccc32)cc1		aqueous buffer	2 h, pH 7.4, 37 °C	kinetic solubility	11.8 µM (≈ 5.67 µg/mL)
CCCCCCCCCCCCCCCC(=O)NCCOC(=O)C[C@@H](CN)CC(C)C		aqueous buffer	12 h, pH 6.8, 37 °C	thermodynamic solubility	3780 µg/mL
Cc1ccc(-c2nnc(N[C@@H](Cc3ccc(C#N)cc3)C(=O)N3CCc4ccccc43)o2)cc1		aqueous buffer	2 h, pH 7.4, 37 °C	kinetic solubility	5.4 µM (≈ 2.43 µg/mL)
CC[C@H](C)[C@H](NC(=O)[C@H](C)NC(=O)CNC(=O)[C@H](Cc1ccccc1)NC(=O)[C@H](CC(N)=O)NC(=O)[C@H](CC(N)=O)NC(=O)[C@H](CO)NC(=O)[C@H](CO)NC(=O)[C@H](Cc1c[nH]cn1)NC(=O)[C@@H](NC(=O)[C@H](CC(C)C)NC(=O)[C@H](Cc1ccccc1)NC(=O)[C@H](CC(N)=O)NC(=O)[C@H](C)NC(=O)[C@H](CC(C)C)NC(=O)[C@H](CCCNC(=N)N)NC(=O)[C@H](CCC(N)=O)NC(=O)[C@@H](NC(=O)[C@H](C)NC(=O)[C@@H]1CSSC[C@H](NC(=O)[C@@H](N)CCCCN)C(=O)N[C@@H](CC(N)=O)C(=O)N[C@@H]([C@@H](C)O)C(=O)N[C@@H](C)C(=O)N[C@@H]([C@@H](C)O)C(=O)N1)[C@@H](C)O)C(C)C)C(=O)N[C@@H](CC(C)C)C(=O)N[C@@H](CO)C(=O)N[C@@H](CO)C(=O)N[C@H](C(=O)N[C@@H](CC(N)=O)C(=O)N[C@H](C(=O)NCC(=O)N[C@@H](CO)C(=O)N[C@@H](CC(N)=O)C(=O)N[C@H](C(=O)N[C@@H](Cc1ccc(O)cc1)C(N)=O)[C@@H](C)O)C(C)C)[C@@H](C)O		PBS	1 h, pH 7.4	thermodynamic solubility	37 µg/mL
FC(F)(F)c1cc(Nc2ncnc3ccc(-c4cccc(N5CCOCC5)c4)cc23)ccc1Cl		aqueous buffer	pH 7.4, 25 °C	thermodynamic solubility	< 0.7 µM
Fc1ccccc1Nc1nc(-c2ccncc2)nc2c1CNCC2		PBS	24 h, pH 7.4	kinetic solubility	> 250 µM
